# Results published in PMC11094580 (EFSA Journal, 2024).
# Read-outs that look alike come from different tables or passages of the source.
# How the values were obtained:
# [1] = biological target: simvastatin metabolism in rat liver microsomes; conditions: ref Ubeaud et al. (1999); cited from earlier work
# [2] = ref Gardana et al. (2007), cited from earlier work
# [3] = 10 h post dosing; ref Felgines et al. (2000); cited from earlier work
# [4] = system: Salmonella typhimurium (TA98, TA100, TA102, TA1535, TA1537) and E. coli WP2uvrA; test: Bacterial reverse mutation assay; assay type: cell-based; conditions: for concentration with reduction in growth of bacterial background lawns: plate incorporation; for concentration with reduction of bacterial background lawns: pre-incubation
# CYP450 isoforms = conditions: read-out: IC50 or Ki values; certain CYP450 isoforms; ref Lu et al. (2011); cited from earlier work
# [5] = system: felodipine metabolism in human liver microsomes; conditions: substrate felodipine; ref Fasinu et al. (2013), Ho et al. (2001); cited from earlier work
# [6] = system: Intestinal bacteria isolated from human faeces; conditions: 5 mg flavonoids in 50 mL broth, 2 days, anaerobic; ref Kim et al. (1998); cited from earlier work
# Clostridium orbiscindens = conditions: ref Schoefer et al. (2003); cited from earlier work
# [7] = cited from earlier work
# [8] = ref Bugianesi et al. (2002), cited from earlier work
# CYP3A4 = conditions: testosterone (10 μM); ref Lu et al. (2011); cited from earlier work
# [9] = ref Rebello et al. (2020), cited from earlier work
# Wistar rats [10] = test: In vivo comet assay in liver and duodenum; design: species or system rat; conditions: 500, 1000, 2000 mg/kg bw per day, Wistar rats, M, gavage
# Wistar rats [11] = conditions: ref Selvam and Kaliyaperumal (2015), cited from earlier work
# Wistar rats [12] = test: 28-day dose range-finding oral toxicity study in Wistar rats; assay type: in vivo, rat
# How it was run: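 Test compound given by gavage at 1000 to 5000 mg/kg bw per day; haematology, clinical chemistry and organ weights, including uterus weight, were recorded.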
# [13] = system: human peripheral blood lymphocytes; test: In vitro micronucleus assay with FISH analysis
# [14] = human volunteers; ref Documentation provided to EFSA No. 4; cited from earlier work
# Stability in solution = assay type: physicochemical
# How it was run: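 Test compound was dissolved at 10 g per 100 g propylene glycol and stored at 25 ± 2°C and 60 ± 5% RH, with sampling at 1, 2, 3 and 4 months; recovery was the read-out. Separately, aqueous buffer solutions (50 mg/kg) at pH 3, 5 and 7 were incubated at 90°C as accelerated testing.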
# human faecal slurries = conditions: 50 μmol incubated, ref Pereira‐Caro et al. (2015), cited from earlier work
# [15] = biological target: simvastatin metabolism in human liver microsomes; conditions: ref Ubeaud et al. (1999); cited from earlier work
# ERβ and ERα = conditions: in vitro; ref Helle et al. (2015); cited from earlier work
# Stability as powder = assay type: physicochemical; conditions: room temperature (~ 22°C), long-term
# How it was run: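 The solid was held under accelerated conditions (45°C) and under normal storage at room temperature.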
# [16] = system: Mice (strain not specified); conditions: Gavage, M, 3/group; ref Ortiz‐Andrade et al. (2008); cited from earlier work
# [17] = system: Lactobacillus rhamnosus subsp. Rhamnosus NCTC 10302; conditions: 25 μg/mL, cultures of L. rhamnosus; ref Pereira‐Caro et al. (2016); cited from earlier work
# [18] = 24 h urine, ref Aschoff et al. (2016), cited from earlier work
# [19] = system: Bifidobacterium longum R0175; conditions: 25 μg/mL, cultures of B. longum; ref Pereira‐Caro et al. (2016); cited from earlier work
# [20] = Octanol/water partition coefficient; assay type: physicochemical
# Wistar rats [21] = conditions: 200 mg/kg bw per day, 20 weeks, gavage, male rats; ref Ganapathy et al. (2008); cited from earlier work
smiles,measurement,setting,value
"O=C1CC(c2ccc(O)cc2)Oc2cc(O)cc(O)c21 (stereo not drawn) [naringenin, 4H‐1‐Benzopyran‐4‐one, 2,3‐dihydro‐5,7‐dihydroxy‐2‐(4‐hydroxyphenyl)‐]",Ki,[1],30 µM
same,C max (plasma naringenin),"[2]; BOJ 150 mL, 6 mg (22 μmol)",16.4 ng/mL
same,C max (plasma naringenin),"[2]; BOJ 300 mL, 12 mg (44 μmol)",34 ng/mL
same,naringenin in caecal contents,[3],15 μmol/caecum
same,Result,"[4]; Experiment 1: 1.5–5000 μg/plate (+/− S9, plate incorporation)",Negative
same,Result,"[4]; Experiment 2: 1.5–5000 μg/plate (+/− S9, pre‐incubation)",Negative
same,frequency of revertant colonies,"[4]; TA102, 50 μg/plate, absence of S9‐mix",262 ± 23.8
same,IC50,CYP450 isoforms,~10 µM
same,IC50,[5],122 µM
same,Results: bacterial metabolism,[6],transformed to phenolic acids
same,Results: conversion by C. orbiscindens,Clostridium orbiscindens,converted 0.5 mM naringenin to 3‐(4‐hydroxyphenyl) propionic acid
same,increase of solubility in water upon change of pH,"[7]; 25°C, pH from 6.5 to 8.5, ref Lucas‐Abellán et al. (2019)",~ 20 fold
same,increase of solubility in water upon increase of temperature,"[7]; from 25 to 35°C, ref Zhang et al. (2013), Lucas‐Abellán et al. (2019)",2 factor
same,C max,"[8]; 3.8 mg (14 μmol), tomato paste/oil",32 ± 8 ng/mL
same,unconjugated naringenin in plasma,"[8]; 3.8 mg, tomato paste test meal",did not find unconjugated naringenin in plasma samples
same,Plasma half-life,"[8]; 3.8 mg, tomato paste/oil",Decline by 2 h and later
same,AUC0‐24h,[9]; 150 mg,67.61 ± 24.26 µM·h
same,T max,[9]; 150 mg,2 h
same,half-life in plasma,[9]; 150 mg,3 h
same,T max,"[9]; 150 mg, listed as Nar‐A",3.2 ± 0.7 h
same,AUC0‐24h,[9]; 600 mg,199.05 ± 24.36 µM·h
same,T max,[9]; 600 mg,2 h
same,half-life in plasma,[9]; 600 mg,2.65 h
same,T max,"[9]; 600 mg, listed as NAR‐A",2.4 ± 0.7 h
same,Result,Wistar rats [10],Negative
same,LD50,"Wistar rats [11]; Gavage, M, 10/group, arithmetic method",340 mg/kg bw
same,LD50,"Wistar rats [11]; rats, considered not reliable by the Panel",about 330 mg/kg bw
same,uterus weight,Wistar rats [12]; gavage 28 days,no effects on uterus weight
same,Mortality,"Wistar rats [12]; gavage, doses from 1000 to 5000 mg/kg bw per day",Mortality was observed at the highest dose tested
same,MN centromere-negative (FISH analysis),"[13]; 4‐h treatment with or without S9‐mix, naringenin 75, 200 and 250 μg/mL",> 64%
same,Result,"[13]; 125, 150, 200 μg/mL (4 h + 24 h, +S9)",Positive FISH analysis indicates that naringenin induced micronuclei by a clastogenic mechanism
same,Result,"[13]; 125, 150, 200, 250 μg/mL (4 h + 24 h, –S9)",Positive FISH analysis indicates that naringenin induced micronuclei by a clastogenic mechanism
same,MNBN frequency,[13]; 24 h + 24 h treatment,no statistically significant increase
same,glucuronic acid and sulfate conjugates as share of the dose,[14],~ 20 % of the dose
same,time stable when dissolved in propylene glycol,"Stability in solution; 25 ± 2°C, 60 ± 5% RH",at least 4 months
same,time for which stability was demonstrated,"Stability in solution; aqueous buffer solutions (50 mg/kg) pH 3, 5, 7 at 90°C",up to 8 h
same,naringenin remaining,human faecal slurries; after 4 h of incubation,26 to 36 µmol
same,naringenin remaining,human faecal slurries; after 6 h of incubation,13 to 28 µmol
same,naringenin remaining,human faecal slurries; after 24 h of incubation,3 to 8 µmol
same,Ki,[15],23 µM
same,affinity for oestrogen receptors,ERβ and ERα,stronger affinity with ERβ than ERα
same,time remaining stable,Stability as powder,~2 years
same,LD50,[16],> 5000 mg/kg bw
same,Recovery,[17],83%
same,proportion of naringenin excreted in the urine,[18]; after orange fruit (400 g),12.9%
same,proportion of naringenin excreted in the urine,[18]; after pasteurised orange juice (719 g),20.3%
same,Recovery,[19],88%
same,octanol/water partition coefficient,[20],2.52
same,assessed biochemical parameters in stomach and liver,Wistar rats [21],no significant effects
